Laboratory results reported in ChEMBL document CHEMBL5104108, “Concise synthesis and biological activity evaluation of novel pyrazinyl-aryl urea derivatives against several cancer cell lines, which can especially induce T24 apoptotic and necroptotic cell death” (RSC Med Chem, 2022).
Active and inactive are the calls of the source. No cut-off for these calls is given here.

Assays:
T-24 [1] = assay: Up-regulation of p-RIPK1 expression in human T24 cells at 7.5 to 10 uM measured after 16 hrs by Western blot analysis; type: functional, cell-based; conditions: dose 7.5-10 µM
[2] = Half-life in Sprague-Dawley rat at 12 mg/kg, IG measured HPLC analysis; type: ADME, organism-based; conditions: in vivo, po
T-24 [3] = assay: Induction of apoptosis in human T24 cells assessed as increase in Bax expression at 5 to 7.5 uM measured by Western blot analysis; type: functional, cell-based; conditions: dose 5-7.5 µM
Summary of the method: (§1)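 Apoptosis-related proteins measured by Western blot in T24 lysates: 40 μg protein per lane by SDS-PAGE, PVDF transfer, primary and peroxidase-linked secondary antibodies, ECL detection, densitometry of gray values with β-actin as loading control.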

T-24 [4] = assay: Antiproliferative activity against human T24 cells measured after 48 hrs by MTT assay; type: functional, cell-based; conditions: T-24, 48 h
Summary of the method: (§2)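 Cells seeded 5 × 10^3 per well, grown overnight at 37 °C, then exposed to compound at final 1–40 μM (1, 2.5, 5, 7.5, 10, 12.5, 15, 20, 30, 40 μM) for the stated period. MTT added, 4 h at 37 °C, formazan dissolved in DMSO, absorbance read. IC50 = concentration killing 50% of cells relative to untreated control; mean ± S.D. of four independent experiments.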

T-24 [5] = assay: Up-regulation of MLKL mRNA expression in human T24 cells at 7.5 to 12.5 uM measured by RT-PCR analysis; type: functional, cell-based; conditions: dose 7.5-12.5 µM
Summary of the method: (§3)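 Total T24 RNA extracted with TRIzol. RT-PCR normalized to GAPDH, relative expression by 2−ΔΔCt versus control. Incubation 16 h for RIPK1/RIPK3/MLKL. At least three independent experiments, each in triplicate.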

T-24 [6] = assay: Induction of intracellular reactive oxygen species production in human T24 cells assessed as ROS level at 7.5 uM measured after 16 hrs by flow cytometry analysis; type: functional, cell-based
Summary of the method: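 After 16 h treatment, floating and adherent T24 cells pooled and loaded with DCFH-DA (final 10 μM) for 30 min at 37 °C in the dark, washed, resuspended in PBS and analyzed by flow cytometry; fluorescence also quantified by luminescence spectrometry. ROS expressed relative to control; mean ± S.D. of three independent experiments.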

[7] = AUC (0 to 48 hrs) in Sprague-Dawley rat at 12 mg/kg, IG measured HPLC analysis; type: ADME, organism-based; set-up: time < 48 hr, dose 12 mg/kg, route ig; conditions: in vivo, po
T-24 [8] = assay: Induction of apoptosis in human T24 cells assessed as increase in cleaved caspase-8 expression at 0 to 5 uM measured by Western blot analysis; type: functional, cell-based; conditions: dose 0-5 µM; summary of the method: as §1
[9] = Tmax in Sprague-Dawley rat at 12 mg/kg, IG measured HPLC analysis; type: ADME, organism-based; conditions: in vivo, po
Summary of the method: (§4)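 Fasted (12 h) male-unspecified Sprague-Dawley rats (250 ± 20 g), n = 6 per group. Single intragastric dose of suspension (2 mg mL−1 in Tween 80/0.9% NaCl 1.5:5 v/v). Orbital blood drawn at 0.5–48 h and plasma assayed by reversed-phase C18 HPLC-UV. One-compartment fit, weight 1.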

T-24 [10] = assay: Up-regulation of caspase-8 mRNA expression in human T24 cells at 2.5 to 7.5 uM measured after 10 hrs by RT-PCR analysis; type: functional, cell-based; conditions: dose 2.5-7.5 µM
T-24 [11] = assay: Up-regulation of RIPK2 expression in human T24 cells at 7.5 to 10 uM measured after 16 hrs by Western blot analysis; type: functional, cell-based; conditions: dose 7.5-10 µM
T-24 [12] = assay: Induction of apoptosis in human T24 cells assessed as apoptotic cells at 5 uM measured after 10 hrs by Annexin-V/FITC and propidium iodide staining based flow cytometry analysis; type: functional
Summary of the method: (§5)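 T24 cells in 60 mm dishes treated 10 h at 37 °C, collected, PBS-washed, resuspended in binding buffer, stained with Annexin V-FITC and PI for 15 min at room temperature in the dark. At least 1 × 10^4 events per sample by flow cytometry; apoptotic cells = early (Annexin+/PI−) plus late (Annexin+/PI+). Triplicate experiments.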

T-24 [13] = assay: Induction of necroptosis in human T24 cells assessed as necrotic cells at 7.5 to 12.5 uM measured after 16 hrs by flow cytometry analysis; type: functional, cell-based; conditions: dose 7.5-12.5 µM
Summary of the method: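 T24 cells in 60 mm dishes treated at 37 °C for 16 h with or without Nec-1 (60 μM). Washed thrice in PBS, then stained with Annexin V-FITC/PI for 15 min at room temperature in the dark. Flow cytometry, ≥1 × 10^4 events. Necrotic fraction taken as Annexin−/PI+. Done in triplicate.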

T-24 [14] = assay: Up-regulation of RIPK1 mRNA expression in human T24 cells at 7.5 to 12.5 uM measured by RT-PCR analysis; type: functional, cell-based; conditions: dose 7.5-12.5 µM; summary of the method: as §3
[15] = Absorption rate constant in Sprague-Dawley rat at 6 mg/kg, IG measured HPLC analysis; type: ADME, organism-based; conditions: in vivo, po
T-24 [16] = assay: Down-regulation of VEGFR-2 mRNA expression in human T24 cells at 7.5 uM measured in presence of 25 uM apatinib by RT-PCR analysis; type: functional, cell-based
T-24 [17] = assay: Induction of apoptosis in human T24 cells assessed as increase in caspase-8 expression at 0 to 5 uM measured by Western blot analysis; type: functional, cell-based; conditions: dose 0-5 µM; summary of the method: as §1
T-24 [18] = assay: Induction of apoptosis in human T24 cells assessed as apoptotic cells at 7.5 uM measured after 10 hrs by Annexin-V/FITC and propidium iodide staining based flow cytometry analysis; type: functional; summary of the method: as §5
T-24 [19] = assay: Up-regulation of RIPK3 expression in human T24 cells at 7.5 to 10 uM measured after 16 hrs by Western blot analysis; type: functional, cell-based; conditions: dose 7.5-10 µM
T-24 [20] = assay: Antiproliferative activity against human T24 cells measured after 24 hrs by MTT assay; type: functional, cell-based; conditions: T-24, 24 h; summary of the method: as §2
HepG2 = assay: Antiproliferative activity against human HepG2 cells measured after 48 hrs by MTT assay; type: functional, cell-based; conditions: HepG2, 48 h; summary of the method: as §2
[21] = Clearance in Sprague-Dawley rat at 6 mg/kg, IG measured HPLC analysis; type: ADME, organism-based; conditions: in vivo, po
[22] = Cmax in Sprague-Dawley rat at 12 mg/kg, IG measured HPLC analysis; type: ADME, organism-based; set-up: dose 12 mg/kg, route ig; conditions: in vivo, po
T-24 [23] = assay: Down-regulation of MLKL expression in human T24 cells at 7.5 to 10 uM measured in presence of 60 uM Nec-1 after 16 hrs by Western blot analysis; type: functional, cell-based; conditions: dose 7.5-10 µM
Summary of the method: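 T24 cells co-incubated 16 h with or without Nec-1 (60 μM). Lysates quantified by BCA, 40 μg protein resolved by SDS-PAGE, transferred to PVDF, probed with primary and peroxidase-conjugated secondary antibodies, detected by ECL. Band gray values normalized to β-actin loading control.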

[24] = MRT (0 to 48 hrs) in Sprague-Dawley rat at 12 mg/kg, IG measured HPLC analysis; type: ADME, organism-based; conditions: in vivo, po; summary of the method: as §4
MGC-803 = assay: Antiproliferative activity against human MGC-803 cells measured after 48 hrs by MTT assay; type: functional, cell-based; conditions: MGC-803, 48 h; summary of the method: as §2
T-24 [25] = assay: Induction of apoptosis in human T24 cells assessed as apoptotic cells at 2.5 uM measured after 10 hrs by Annexin-V/FITC and propidium iodide staining based flow cytometry analysis; type: functional; summary of the method: as §5
T-24 [26] = assay: Down-regulation of VEGFR-1 mRNA expression in human T24 cells at 7.5 uM measured in presence of 25 uM apatinib by RT-PCR analysis; type: functional, cell-based

- half-life [2]: 7.17 h
- AUC(0-t) at 48 h [7]: 75800 ng·h/mL
- Tmax [9]: 12.4 h
- Ka [15]: 0.098 h⁻¹
- IC50 (HepG2): 5.05 µM
- CL/F [21]: 0.811 mL/min
- Cmax [22]: 3360 ng/mL
- MRT last [24]: 10.3 h
- IC50 (MGC-803): 6.91 µM
Compound: O=C(Nc1ccc(C(F)(F)F)cc1)Nc1cccc(CNc2nccnc2Cl)c1
- Activity (T-24 [1]): Active
- Activity (T-24 [3]): Active
- IC50 (T-24 [4]): 4.58 µM
- Activity (T-24 [5]): Active
- Activity (T-24 [6]): Active
- Activity (T-24 [8]): Active
- Activity (T-24 [10]): Active
- Activity (T-24 [11]): Active
- Activity (T-24 [12]): 14.83%
- Activity (T-24 [13]): Active
- Activity (T-24 [14]): Active
- Activity (T-24 [16]): Active
- Activity (T-24 [17]): Active
- Activity (T-24 [18]): 21.41%
- Activity (T-24 [19]): Active
- IC50 (T-24 [20]): 9.18 µM
- Activity (T-24 [23]): Active
- Activity (T-24 [25]): 9.01%
- Activity (T-24 [26]): Active
